Results from ChEMBL document CHEMBL1124947, “Cationic antiprotozoal drugs. Trypanocidal activity of 2-(4'-formylphenyl)imidazo[1,2-a]pyridinium guanylhydrazones and related derivatives of quaternary heteroaromatic compounds” (J Med Chem, 1990).
One block for each compound: values may come before it.

How the values were obtained:
Type in all cases: functional
Mus musculus [1] = assay: Trypanocidal Activity at I.C.E. value 0.65 when administered subcutaneously.
Method in brief: (§1)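 Mice, in groups of five per dose, were given a standard inoculum of blood-stage T. rhodesiense that is lethal to all untreated controls, then dosed subcutaneously. Usually 11 dose levels were used (2^n × 0.42 mg/kg).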

Mus musculus [2] = assay: Trypanocidal Activity at I.C.E. value 0.47 when administered subcutaneously.
Method in brief: (§2)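 Blood-stage T. rhodesiense infection came from a standard inoculum lethal to all untreated mice. Drug was given by subcutaneous injection to groups of five mice. Survival beyond 30 days counted as cure. […] Sub-curative doses scored 0, and data were normalized at each dose.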

Mus musculus [3] = assay: Trypanocidal Activity at I.C.E. value 0.16 when administered subcutaneously.
[4] = test system: Trypanosoma brucei rhodesiense; assay: In Vitro measurement of inhibition of leucine uptake in cell culture of Trypanosoma rhodesiense; conditions: read-out: ID50 (the source's name)
Method in brief: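 Trypanosomes harvested from infected rats, cultured 3 h with several concentrations of drug, usually 0.1–100 µg/mL. Radiolabeled L-leucine uptake measured. ID50 is the concentration in µg/mL giving 50% inhibition of incorporation.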

[5] = test system: Trypanosoma brucei rhodesiense; assay: In Vitro measurement of inhibition of thymidine uptake in cell culture of Trypanosoma rhodesiense; conditions: read-out: ID50 (the source's name)
Method in brief: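 Parasites harvested from infected rats and incubated 3 h across a drug concentration series, usually 0.1–100 µg/mL. Incorporation of radiolabeled thymidine measured. ID50 is the concentration (µg/mL) producing 50% inhibition.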

Mus musculus [6] = assay: Trypanocidal Activity at I.C.E. value 0.36 when administered subcutaneously.
Mus musculus [7] = assay: Trypanocidal Activity at I.C.E. value 0.57 when administered perorally.
Mus musculus [8] = assay: Trypanocidal Activity at I.C.E. value 0.57 when administered subcutaneously.; method in brief: as §1
Mus musculus [9] = assay: Trypanocidal Activity at I.C.E. value 0.44 when administered subcutaneously.; method in brief: as §2
Mus musculus [10] = assay: Trypanocidal Activity at I.C.E. value 0.59 when administered subcutaneously.; method in brief: as §1
Mus musculus [11] = assay: Trypanocidal Activity at I.C.E. value 0.32 when administered subcutaneously.; method in brief: as §2
Mus musculus [12] = assay: Trypanocidal Activity at I.C.E. value 0.67 when administered subcutaneously.; method in brief: as §1
Mus musculus [13] = assay: Trypanocidal Activity at I.C.E. value 0.34 when administered subcutaneously.; method in brief: as §2
Mus musculus [14] = assay: Trypanocidal Activity at I.C.E. value 0.24 when administered subcutaneously.; method in brief: as §2
Mus musculus [15] = assay: Trypanocidal Activity at I.C.E. value 0.71 when administered subcutaneously.; method in brief: as §1
Mus musculus [16] = assay: Trypanocidal Activity at I.C.E. value 0.17 when administered subcutaneously.
Mus musculus [17] = assay: Trypanocidal Activity at I.C.E. value 0.52 when administered subcutaneously.; method in brief: as §2

Compound: Br.C=CCNC(=N)N/N=C/c1ccc(-c2cn3ccccc3[n+]2C)cc1.[Br-]
- CD50 (Mus musculus [1]): 0.2 mg/kg

Compound: Br.CC/N=C(\NCC)N/N=C/c1ccc(/C=C/c2cn3c(C)cccc3[n+]2C)cc1.[Br-]
- CD50 (Mus musculus [1]): 0.4 mg/kg

Compound: Br.Cc1ccc2n(c1)cc(-c1ccc(/C=N/NC(=N)N3CCOCC3)cc1)[n+]2C.[Br-]
- CD50 (Mus musculus [2]): 0.8 mg/kg

Compound: C[n+]1cscc1COc1ccc(/C=N/NC(=N)N2CCCC2)cc1.Cc1ccc(S(=O)(=O)O)cc1.Cc1ccc(S(=O)(=O)[O-])cc1
- CD50 (Mus musculus [3]): 13 mg/kg
- IC50 [4]: 0.7 µg/mL
- IC50 [5]: 2.2 µg/mL

Compound: Br.CC/N=C(\NCC)N/N=C/c1ccc(OCc2cn3cc(C)ccc3[n+]2C)cc1.[Br-]
- CD50 (Mus musculus [6]): 1.6 mg/kg

Compound: Br.Cc1ccc2n(c1)cc(/C=C/c1ccc(/C=N/NC(=N)N)cc1)[n+]2C.[Br-]
- CD50 (Mus musculus [1]): 0.8 mg/kg

Compound: Br.CCNC(=N)N/N=C/c1ccc(-c2cn3ccc(C)cc3[n+]2C)cc1.[Br-]
- CD50 (Mus musculus [7]): 13 mg/kg
- CD50 (Mus musculus [8]): 0.1 mg/kg

Compound: Br.Cn1cc[n+](C)c1/C=C/c1ccc(/C=N/NC(=N)NO)cc1.[Br-]
- CD50 (Mus musculus [2]): 0.8 mg/kg

- IC50 [4]: > 10 µg/mL
- IC50 [5]: 0.3 µg/mL
Compound: Cc1ccc2n(c1)cc(-c1ccc(/C=N/Nc3nc(N)nc(N)n3)cc1)[n+]2C.[I-]

Compound: Br.C[n+]1c(-c2ccc(/C=N/NC(=N)N3CCCCC3)cc2)cn2ccccc21.[Br-]
- CD50 (Mus musculus [9]): 0.8 mg/kg

Compound: Br.CCCNC(=N)N/N=C/c1ccc(-c2cn3ccccc3[n+]2C)cc1.[Br-]
- CD50 (Mus musculus [10]): 0.1 mg/kg

Compound: Cc1ccc(S(=O)(=O)[O-])cc1.Cn1cc[n+](C)c1/C=C/c1ccc(/C=N/NC(=O)c2ccc(N)cc2)cc1
- CD50 (Mus musculus [11]): 26 mg/kg

Compound: Br.CSC(=N)N/N=C/c1ccc(OCc2cn3ccccc3[n+]2C)cc1.[Br-]
- CD50 (Mus musculus [9]): 26 mg/kg
- IC50 [4]: 3.3 µg/mL
- IC50 [5]: 4.6 µg/mL

Compound: Br.CCNC(=N)N/N=C/c1ccc(OCc2cn3cc(C)ccc3[n+]2C)cc1.[Br-]
- CD50 (Mus musculus [12]): 0.4 mg/kg

Compound: C[n+]1c(COc2ccc(/C=N/NC(=N)N)cc2)cn2cc(C(F)(F)F)ccc21.Cc1ccc(S(=O)(=O)O)cc1.Cc1ccc(S(=O)(=O)[O-])cc1
- CD50 (Mus musculus [12]): 6.6 mg/kg

Compound: C[n+]1c(-c2ccc(C(N)=S)cc2)cn2ccccc21.Cc1ccc(S(=O)(=O)[O-])cc1
- CD50 (Mus musculus [13]): 53 mg/kg

Compound: C[n+]1c(-c2ccc(/C=N/NC(N)=S)cc2)cn2ccccc21.Cc1ccc(S(=O)(=O)[O-])cc1
- CD50 (Mus musculus [14]): 106 mg/kg

Compound: Br.Cc1ccn2cc(-c3ccc(/C=N/NC(=N)NO)cc3)[n+](C)c2c1.[Br-]
- CD50 (Mus musculus [15]): 0.2 mg/kg
- IC50 [4]: 0.7 µg/mL
- IC50 [5]: 0.9 µg/mL

Compound: Br.C[n+]1c(-c2ccc(/C=N/NC3=NCCCN3)cc2)cn2ccsc21.[Br-]
- CD50 (Mus musculus [2]): 0.2 mg/kg

Compound: Br.C[n+]1c(COc2ccc(/C=N/NC(=N)NO)cc2)cn2ccccc21.[Br-]
- CD50 (Mus musculus [8]): 0.4 mg/kg

Compound: Br.C[n+]1c(-c2ccc(/C=N/NC3=NCCN3)cc2)cn2ccsc21.[Br-]
- CD50 (Mus musculus [9]): 0.8 mg/kg
- IC50 [4]: 0.8 µg/mL
- IC50 [5]: 0.6 µg/mL

Compound: Br.C[n+]1c(COc2ccc(/C=N/NC(=N)NO)cc2)cn2cc(C(F)(F)F)ccc21.[Br-]
- CD50 (Mus musculus [10]): 6.6 mg/kg

Compound: Br.CCS(=O)(=O)c1ccc2n(c1)cc(-c1ccc(/C=N/NC(=N)N)cc1)[n+]2C.[Br-]
- CD50 (Mus musculus [12]): 0.8 mg/kg

Compound: Br.C[n+]1c(-c2ccc(/C=N/NC3=NCCN3)cc2)c(Br)n2ccccc21.[Br-]
- CD50 (Mus musculus [16]): 3.3 mg/kg
- IC50 [4]: 0.7 µg/mL
- IC50 [5]: 0.7 µg/mL

Compound: Br.Cc1ccn2cc(COc3ccc(/C=N/NC(=N)N)cc3)[n+](C)c2c1.[Br-]
- CD50 (Mus musculus [7]): 6.6 mg/kg
- CD50 (Mus musculus [17]): 0.2 mg/kg

Compound: Br.Cc1ccn2cc(-c3ccc(/C=N/NC4=NCCCN4)cc3)[n+](C)c2c1.[Br-]
- CD50 (Mus musculus [12]): 0.1 mg/kg
- CD50 (Mus musculus [7]): 6.6 mg/kg
- IC50 [4]: 1.1 µg/mL
- IC50 [5]: 0.7 µg/mL

Compound: Br.Cc1ccn2cc(COc3ccc(/C=N/NC(=N)N4CCCC4)cc3)[n+](C)c2c1.[Br-]
- CD50 (Mus musculus [11]): 0.4 mg/kg

Compound: CCSc1ccc2n(c1)cc(-c1ccc(/C=N/Nc3nc(N)nc(N)n3)cc1)[n+]2C.Cc1ccc(S(=O)(=O)[O-])cc1
- CD50 (Mus musculus [15]): 1.6 mg/kg
- IC50 [4]: > 10 µg/mL
- IC50 [5]: 0.6 µg/mL

Compound: Br.C[n+]1c(-c2ccc(/C=N/NC3=NCCN3)cc2)cn2c1CCCC2.[Br-]
- CD50 (Mus musculus [9]): 0.4 mg/kg

Compound: Br.Cn1cc[n+](C)c1COc1ccc(/C=N/NC(=N)N)cc1.[Br-]
- CD50 (Mus musculus [3]): 6.6 mg/kg
